# UCH37 inh = blocks the human deubiquitinase UCH37 | AID 588478 | inhibition, % (concentration not given with the values) | purified proteasome/UCH37, Ub-AMC cleavage fluorescence | 330,000 compounds, 0.33% hits;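 active = mean inhibition over replicate wells above about 20%, limit read from the data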;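 also: 0% = compound-free wells with enzyme and 100% = wells lacking proteasome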
# Target sequence (Q9Y5K5 whole entry, looked up): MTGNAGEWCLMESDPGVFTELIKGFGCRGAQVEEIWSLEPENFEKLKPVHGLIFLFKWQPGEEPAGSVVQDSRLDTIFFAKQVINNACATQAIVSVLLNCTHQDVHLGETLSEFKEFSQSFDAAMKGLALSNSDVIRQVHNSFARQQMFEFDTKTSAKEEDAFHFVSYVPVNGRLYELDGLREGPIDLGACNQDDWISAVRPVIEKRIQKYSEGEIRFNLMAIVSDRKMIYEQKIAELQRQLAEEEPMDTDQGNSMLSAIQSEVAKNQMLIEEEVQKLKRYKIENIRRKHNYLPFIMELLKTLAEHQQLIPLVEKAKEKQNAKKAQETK
#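 Signal – fluorescence, ex 355 nm, em 460 nm · System – Proteasome-bound UCH37 · Input – 0.15 nM proteasome as dispensed · Timing – 30 min preincubation with enzyme, 25 min cleavage at room temperature · Read-out basis – percent inhibition of cleavage signal versus uninhibited and no-proteasome wells · Medium – Tris-HCl pH 7.4 with ATP-MgCl2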
# PG9 binder = PG9 antibody binding by small molecule | 360,000 compounds, 0.43% hits | inhibition, % at 6.7 µM | AID 624416 | TR-FRET gp120-PG9 antibody binding; in the data active = inhibition above about 8.5%
# Yeast superoxide = yeast age-related superoxide inhibition as caloric restriction mimetic | S. cerevisiae aged cells, superoxide DHE fluorescence; hits give low values | superoxide response (% of plate mean), % at 10 µM | 330,000 compounds, 0.18% hits | AID 2690;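 active = superoxide response under a set limit, about three screen SD below normal, cut at about 65% in these data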;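 also: yeast aged for seven days with compound at 30 °C before DHE staining; 100% = average MFI of all compound-treated wells on the plate with controls excluded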
# NR1D1 modulator = modulates human Rev-erb alpha binding to DNA. P20393. Rev-erbα–FITC-DNA binding, fluorescence polarization, 90 min. activity, % at 10 µM. 370,000 compounds, 0.79% hits;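 active = activity above about 14%, limit read from the data; passing the limit was not always enough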;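 also: 0% = DMSO wells with 35 nM protein and 100% = DMSO wells with 750 nM protein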
# Rce1 inhib = yeast Ras-converting enzyme inhibition. Q03530. yeast membranes, quenched prenylated peptide cleavage fluorescence. calls only. 290,000 compounds, 0.27% hits;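 active = fall in fluorescence gain of 50% or more versus controls, with final raw signal at or below 3038400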;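 also: plate controls were neutral control wells for no effect and wells lacking membranes for full effect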
# beta cell repl = induces beta-cell replication in MIN6 cells; proliferation, % at 10 µM; 330,000 compounds, 0.29% hits; AID 2380; MIN6 cells proliferation, ATPlite luminescence, 48 h; cells starved in 0.2% serum; 100% = growth in 10% serum;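 active = compounds whose signal lies at least 3.5 SD above the mean of all wells on their plate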;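 also: 0% = DMSO-treated cells in low-serum medium and 100% = 10% serum control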
# PG9 bind confirm = PG9 antibody binding, confirmed | shares compounds with PG9 binder | TR-FRET PG9 antibody binding, biochemical | inhibition, % at 6.7 µM | 1,500 compounds, 90% hits | AID 651571; in the data active = inhibition above about 9%
# PGV04 counter = binds control antibody PGV04 in PG9 binder counter-screen; shares compounds with PG9 binder; TR-FRET PGV04 antibody-gp120 binding, biochemical; inhibition, % at 6.7 µM; 1,500 compounds, 95% hits; AID 651604; in the data active = inhibition above about 9.5%
# PG9 bind DR = small molecules binding HIV-1 gp120 antibody PG9; shares compounds with PG9 binder; TR-FRET PG9 antibody-gp120 binding inhibition; IC50, µM; 95 tested, under 10 active; in the data active = IC50 below about 10 µM
# PGV04 binding DR = binds control antibody PGV04 in PG9 counter-screen; AID 651937; TR-FRET binding to control antibody PGV04; shares compounds with PG9 binder; IC50, µM; 95 compounds, 20% hits
# PG126 binding DR = binds control antibody PG126 in PG9 counter-screen. IC50, µM. shares compounds with PG9 binder. TR-FRET binding to antibody PG126, counterscreen. AID 651939. 95 compounds, 20% hits
# Numbers without * were called inactive; i = inactive; · = no result shown. This is a sample that favours compounds with a hit; in the whole collection about 1.9% have one here. Rule as the data show it, unless noted: active = IC50 below about 9 µM; inactive = the rest.
SMILES,UCH37 inh,PG9 binder,Yeast superoxide,NR1D1 modulator,Rce1 inhib,beta cell repl,PG9 bind confirm,PGV04 counter,others
Cc1ccc(-n2c(=S)[nH]c3c(oc4ccccc43)c2=O)cc1C,6,20*,81,-7,i,0,11*,17*,
CCOc1ccc(C=Nn2c(SC)nnc(C(C)(C)C)c2=O)cc1,2,·,·,·,·,·,·,·,
Cc1onc(-c2ccccc2)c1C(=O)Nc1cccc2nsnc12,-16,66*,98,16,i,0,72*,81*,
O=C(C1=C(O)C(=O)N(CC2CCCO2)C1c1ccccc1F)c1ccco1 (stereo not given),9,9.8*,99,-2,i,0,16*,20*,
O=S(=O)(c1ccc(Cl)cc1)N1CCN(c2ncccn2)CC1,2,16*,129,5,i,0,26*,32*,
COC(=O)C1=C(C)NC(C)=C(C(=O)OC)C1C(=O)OCc1nc2cc(C(=O)OC)ccc2c(=O)[nH]1,-12,0,87,1,i,-1,·,·,
CCOC(=O)Nc1nc(C)c(C(=O)c2ccc(Cl)cc2)s1,6,10*,96,4,i,-3,17*,33*,
O=C1c2ccccc2C(=O)N1CSc1nnc(Nc2ccccc2)s1,-2,-1,103,-1,i,-3,·,·,
Cc1cc(NC(=O)c2ccc3c(c2)C(=O)N(CCC(C)C)C3=O)no1,2,12*,103,-2,i,-2,7,8,
COc1cc2c(cc1OC)CN(C(=O)/C=C/c1ccc(F)cc1)CC2,3,-1,101,-3,i,-1,·,·,
CCOc1cc(C2C(C#N)=C(N)SC(N)=C2C#N)ccc1OCCN1CCOCC1,3,13*,86,5,i,-3,15*,21*,
Cc1ccc(SCc2cc(=O)[nH]c(N=C(N)Nc3ccccc3Sc3ccccc3)n2)cc1,3,·,·,·,·,·,·,·,
O=C1c2[nH]nc(-c3ccccc3O)c2C(c2cccc(Cl)c2)N1CC1CCCO1 (stereo not given),-1,8.6*,97,0,i,-5,25*,19*,PG9 bind DR=>67;PGV04 binding DR=>67;PG126 binding DR=>67
COC(=O)c1cc2oc3ccccc3c2n1CC(=O)N1CCCc2ccccc21,-11,12*,107,9,i,-2,12*,20*,
O=C(Nc1ccc(Br)cn1)c1cccc(C(=O)Nc2ccc(Br)cn2)c1,4,12*,103,22,i,-1,41*,55*,
COc1cccc2cc(C(=O)Nc3cccnc3N3CCOCC3)c(=O)oc12,5,9.7*,108,-5,i,-2,4,7,
Cc1ccc(COc2ccccc2-c2cc(C(=O)NN=Cc3cccnc3)[nH]n2)cc1,2,·,·,·,·,·,·,·,
COc1cccc(C2/C(=C(\O)c3ccc4c(c3)OCCO4)C(=O)C(=O)N2CC2CCCO2)c1 (stereo not given),13,9.2*,113,1,i,-2,16*,20*,
CCOc1ccc(NC(=O)COC(=O)c2ccc3c(c2)OCCO3)cc1,4,54*,100,4,·,-1,48*,60*,
COc1ccc(-c2c(C(C)=O)c(C)nc3sc4c(c23)NC(c2ccccc2)NC4=O)cc1 (stereo not given),-293,0,98,6,i,-1,·,·,
Cc1ccc(S(=O)(=O)NCCC(=O)NC2CC2)cc1,1,-2,101,2,i,-1,·,·,
COc1ccc(C(=O)N/C(=C/c2cccnc2)C(=O)NCc2ccco2)cc1OC,1,-1,88,-2,i,-2,·,·,
O=C(CSc1ccc2nnc(-c3cccc(F)c3)n2n1)N1CCCc2ccccc21,1,9.1*,102,1,i,0,18*,39*,
